Hit rate of the full screen: of about 65,000 compounds, about 1,200 (1.8%) were called active.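 The calls were made as follows: active = activation above the mean activation of all tested compounds plus 3 SD (cut at about 50% in these data); inactive = the rest.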 Many of the other results were omitted from the sample, so actives are more common in it than they were.
Biological target: Steroidogenic factor 1 (Homo sapiens) (UniProt Q13285)
Assay: activators of human SF-1, primary screen, cell-based, CHO-K1, Gal4-SF-1 LBD, luciferase luminescence (AID 522)
Conditions: CHO-K1 Gal4-SF-1 LBD luciferase reporter; at 10 µM; stronger effect = higher value; % increase over DMSO SF-1-specific signal
Procedure, shortened: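 Material: Gal4–SF-1 LBD one-hybrid luciferase reporter in CHO-K1 cells | Amount: 4,000 cells per well | Compound dosing: 10 µM single point, 1% DMSO | Schedule: 20 h compound treatment, 37 °C | Measured by: SteadyLite luciferase luminescence | Evaluation: Percent activation versus DMSO | Control set: DMSO-treated SF-1-transfected cells as negative, DMSO-treated mock-transfected cells lacking SF-1 as background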

Steroidogenic factor 1 (Homo sapiens), sequence (Q13285 whole entry, looked up, the tested form may be a part): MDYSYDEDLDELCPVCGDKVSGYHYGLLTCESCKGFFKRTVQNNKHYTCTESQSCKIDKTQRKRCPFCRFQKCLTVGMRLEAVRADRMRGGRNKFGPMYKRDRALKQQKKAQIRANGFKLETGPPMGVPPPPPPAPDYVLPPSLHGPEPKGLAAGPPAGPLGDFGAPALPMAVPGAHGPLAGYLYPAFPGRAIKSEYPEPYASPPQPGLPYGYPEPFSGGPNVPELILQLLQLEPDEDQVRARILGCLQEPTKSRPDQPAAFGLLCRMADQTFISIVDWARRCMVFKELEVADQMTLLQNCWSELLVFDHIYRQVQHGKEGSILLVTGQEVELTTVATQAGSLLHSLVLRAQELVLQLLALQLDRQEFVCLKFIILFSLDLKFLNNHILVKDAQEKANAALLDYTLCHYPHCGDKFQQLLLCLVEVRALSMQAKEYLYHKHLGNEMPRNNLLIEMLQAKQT

SMILES	activation
COc1ccc(-c2nc(-c3ccccc3)no2)c(OC)c1	-82.9% (inactive)
CC1C(c2ccccc2)=[N+]([O-])C2(CCCC2)N1O (stereo not given)	18.6% (inactive)
C=CCn1c(CC(=O)Nc2cccc(OC)c2)nnc1SCC(=O)NC1CCCCC1	12.8% (inactive)
O=C(O)CSCNC(=O)CC12CC3CC(CC(C3)C1)C2	-5.6% (inactive)
N#CC1=C(N)C(C#N)(C#N)[C@H](c2ccsc2)[C@H]2COCC=C12	-1.6% (inactive)
Cc1ccc(Cc2nc(-c3cccc(C)c3)no2)cc1	53.9% (active)
CCCNC(=O)Nc1ccccc1C(=O)Nc1ccc(OC)cc1	7.4% (inactive)
CCOC(=O)C1Cn2c(nc3c(c2=O)C(C)(CC)Cc2ccccc2-3)S1 (stereo not given)	-8.9% (inactive)
COc1ccc2c(c1)CCc1c(C(=O)Nc3c(C)n(C)n(-c4ccccc4)c3=O)noc1-2	-6% (inactive)
Cc1cc(NC(=O)c2cc(-c3cccs3)on2)nn1Cc1ccc(Cl)cc1	-2.6% (inactive)
O=C(CCS(=O)(=O)c1ccccc1)Nc1nc2c(s1)CCCC2	3.8% (inactive)
O=C(NCc1ccco1)c1nc(-c2ccccc2)n(-c2ccccc2)n1	-4.9% (inactive)
CCOC(=O)c1[nH]c2ccc(OC)cc2c1NC(=O)CCN1CCN(Cc2ccccc2)CC1	-7.7% (inactive)
CC(=O)c1ccc(NC(=O)N[C@@H](Cc2ccccc2)C(=O)O)cc1	-21% (inactive)
COc1ccc(NC(=O)c2ccc(OC)cc2)cc1	30.5% (inactive)
CCOC(=O)c1c(C)[nH]c(C(=O)NCc2ccccc2OC)c1C	24.8% (inactive)
C=CCNC(=O)c1ccc(C)c(Br)c1	-12.1% (inactive)
CCOC(=O)c1sc(/N=C/Nc2nc(C)c(C(=O)OCC)s2)nc1C	-2% (inactive)
Cc1cccc(-n2nc3c(c2NC(=O)c2ccc(Br)o2)CSC3)c1C	9.6% (inactive)
O=C(Oc1cccnc1)c1cc2ccccc2oc1=O	-8.6% (inactive)
O=C(Nc1ccccc1C(F)(F)F)c1cc(-c2ccc(O)cc2)on1	64.4% (active)
O=C(Cc1nn[nH]n1)NCCC1=CCCCC1	3.7% (inactive)
COC(=O)c1cc(Cl)c(NC(=O)c2ccco2)cc1OC	-3% (inactive)
O=C(Nc1ccc(NC(=O)c2cccs2)cn1)c1ccco1	73.3% (active)
Cn1c(=O)c(C(=O)Nc2ncccn2)c(O)c2ccccc21	64.2% (active)

SMILES	activation
Cc1nnc(NC(=O)CCC(=O)N2CCC(C)CC2)s1	0.2% (inactive)
CC(NC(=O)c1cc(-c2ccccc2)on1)c1ccccc1 (stereo not given)	1.6% (inactive)
Cc1cccc(-n2c(N)c(C(=O)N3CCN(C)CC3)sc2=S)c1	3.5% (inactive)
COc1cccc2sc(Nc3nc(C)c(C(C)=O)s3)nc12	109% (active)
COc1ccccc1NC(=O)c1ccc(C)s1	50.1% (active)
O=C(Nc1ccc(Cl)cn1)c1cnn2cccnc12	63.8% (active)
O=C1CC(N2CCN(C(c3ccccc3)c3ccccc3)CC2)C(=O)N1 (stereo not given)	-23% (inactive)
COc1ccc(C(=O)Nc2ccc3c(c2)OCO3)cc1OC	55% (active)
O=C(O)CSCc1nc2ccccc2s1	15.5% (inactive)
COc1ccc(NC(=O)c2cccc(NC(=O)c3ccco3)c2)c(OC)c1	-29.9% (inactive)
Cn1c(/C(C#N)=C2/CCCCCN2)nc2ccccc21	9.6% (inactive)
COC(=O)C(NC(C)=O)(Nc1nc2c(s1)CCCC2)C(F)(F)F (stereo not given)	-0.1% (inactive)
CCS(=O)(=O)N1CCCC(C(=O)NCCCN(C)Cc2ccccc2)C1 (stereo not given)	-14.4% (inactive)
Cc1cc(Br)ccc1NC(=O)C1CCCO1 (stereo not given)	-10.5% (inactive)
CN(C(=O)c1ccno1)c1nnc(-c2cccnc2)s1	-11.5% (inactive)
CC(C)C(NC(=O)OCc1ccccc1)C(=O)OCC(=O)N1C(C)CCCC1C (stereo not given)	-2.9% (inactive)
CCN1C(=O)c2cccc3c(N)ccc1c23	15.3% (inactive)
O=C(O)[C@@H]1CCCN1c1ncnc2sc3c(c12)CCC3	-13.4% (inactive)
CCOc1cc(N2CCOCC2)c(OCC)cc1NC(=O)COc1cccc2cccnc12	8.2% (inactive)
CCn1c(COc2ccc(OC)cc2)nnc1SCC(=O)Nc1cc(OC)ccc1OC	-13.5% (inactive)
CCCc1[nH]nc2c1C(c1ccc(Br)s1)C(C#N)=C(N)O2 (stereo not given)	15.9% (inactive)
COC(=O)c1ccc(Oc2nc(NC(C)C)nc(SC)n2)cc1	2.8% (inactive)
Cc1occc1C(=O)N1CCCc2ccccc21	-7.2% (inactive)
CCCC(=O)Nc1cccc(-c2cn3ccsc3n2)c1	45.8% (inactive)
Cn1c(COc2ccc(Cl)cc2)nc2ccccc2c1=O	45% (inactive)

SMILES	activation
O=C(c1cc(-c2ccc(O)cc2)on1)N1CCCc2ccccc21	47.5% (inactive)
COc1ccc(NC(=O)CSc2nnc(-c3cccs3)n2Cc2ccco2)cc1OC	-6% (inactive)
CN(c1ccc(C(=O)N2CCc3ccccc3C2)cc1)S(C)(=O)=O	22.9% (inactive)
CC(=O)OC(C(=O)NC1CCCCC1)c1ccccc1 (stereo not given)	-11.8% (inactive)
COc1ccc(S(=O)(=O)N2CCCC2)c(C)c1C	-8.5% (inactive)
Cc1cccc(NC(=O)c2ccccc2NC(=O)C(C)(C)C)n1	-22.9% (inactive)
COc1ccc(N=Cc2c(O)[nH]c3ccccc23)cc1OC	60.4% (active)
COc1ccc(S(=O)(=O)N2CCCC(C(=O)Nc3ccc(NC(=O)c4ccccn4)cc3)C2)cc1 (stereo not given)	63.3% (active)
Cc1cc(NC(=O)COc2ccc(Cl)cc2Cl)n(CCC#N)n1	28.2% (inactive)
COc1ccc(-n2ncc3c(N4CCCc5ccccc54)ncnc32)cc1	33.2% (inactive)
CCc1nnc(NC(=O)CSc2nnc(COc3ccc(C#N)cc3)n2-c2ccccc2)s1	0.6% (inactive)
O=C(CSCc1cccs1)N1CCCC1	60.5% (active)
COc1ccc2c(c1)CCc1c(C(=O)N3CCc4ccccc4C3)noc1-2	2.4% (inactive)
CCCCOc1ccc(NC(=O)CSCC(=O)OCC)cc1	-6.4% (inactive)
CS(=O)(=O)N1CCN(C(=O)Cc2ccccc2)CC1	3.5% (inactive)
Cc1ccc(C(=O)Nc2ccc3c(c2)OCO3)cc1S(=O)(=O)N1CCCCC1	22.6% (inactive)
CCOC(=O)c1ccc(-c2ccc(C(=O)Nc3cccnc3)o2)cc1	51.3% (active)
O=C(C1CCC(C(=O)N2CCCC2)CC1)N1CCCC1 (stereo not given)	-2.5% (inactive)
CCOC(=O)c1nc(-c2ccc3c(c2)OCO3)[nH]c1C	46.3% (inactive)
O=C(Cn1cnc2c(cnn2-c2ccc(F)cc2)c1=O)NCCc1ccccc1	-19.4% (inactive)
Cc1nc2c(c(=O)n1Cc1ccco1)c1nc3ccccc3nc1n2Cc1ccccc1	-2.3% (inactive)
Cc1ccsc1-c1nc(CSCC(=O)NCCN2CCCC2)c(C)o1	3.6% (inactive)
CC(C)CNC(=O)c1cc(-c2ccc(Br)cc2)on1	52.5% (active)
COc1ccc(OC)c(C2N(c3ccccn3)C(=O)C3CCCN32)c1 (stereo not given)	-12.3% (inactive)
Cn1nnnc1SCC(=O)N1CCN(Cc2ccccc2)CC1	-17.2% (inactive)

SMILES	activation
CCCCOc1ccc(-c2ncc(C(=O)OCC)c(N)n2)cc1	49.8% (active)
CCCc1[nH]nc2c1C(c1c(C)nn(-c3ccccc3)c1Cl)C(C#N)=C(N)O2 (stereo not given)	6.3% (inactive)
Cc1ccccc1Cn1c(=O)[nH]c2ccccc21	-12.9% (inactive)
O=C(c1cccc(C(=O)N2CCc3ccccc32)n1)N1CCc2ccccc21	-0.8% (inactive)
Cc1cccc(N2CCN(S(=O)(=O)c3ccc4c(c3)c(=O)n(C)c(=O)n4C)CC2C)c1 (stereo not given)	3.8% (inactive)
COc1ccccc1Nc1ncnc2c1oc1ccccc12	91.8% (active)
Cc1cccc(N2CCN(Cc3c(C)n(C)n(-c4ccccc4)c3=O)CC2)c1C	15.3% (inactive)
CC1Cn2c(nnc2-c2cccs2)S1 (stereo not given)	-15.2% (inactive)
COc1ccc(CCN(C)C(=O)C2CCCN(Cc3ccc(OC)c(OC)c3)C2)cc1OC (stereo not given)	5.8% (inactive)
COc1ccc(-n2ncc3c(N4CCc5ccccc54)ncnc32)cc1	59.8% (active)
CCOc1ccccc1Nc1nnc(SCC(=O)Nc2cc(C)on2)s1	-12.5% (inactive)
CC(C)NC(=O)CCCn1c(=S)[nH]c2cc3c(cc2c1=O)OCO3	2.9% (inactive)
CC(NC(=O)COc1ccccc1)C(=O)NC1=NCCS1 (stereo not given)	-0.2% (inactive)
O=C(Nc1cccc(-c2nnc(-c3ccccc3)o2)c1)C1CCCO1 (stereo not given)	65.8% (active)
CCCC(=O)N=c1sc2cccc(F)c2n1C	17.9% (inactive)
Cn1nnc(NC(=O)CSc2ncn[nH]2)n1	4.4% (inactive)
O=C(CSc1nnc(-c2c[nH]c3ccccc23)n1-c1ccc(F)cc1)NCc1ccco1	15.7% (inactive)
COC(=O)c1sccc1NC(=O)c1csc2c1CCCC2	-11.7% (inactive)
Cc1nc2ccc(C(=O)N3CCSCC3)cc2s1	0.4% (inactive)
Cc1ccc(-n2nc3cc(Cl)c(NC(=O)c4ccco4)cc3n2)cc1	70.4% (active)
CCC(=O)NC(=Nc1nc2ccccc2s1)NC(=O)CC	60.7% (active)
COc1cc(C2C(C(=O)c3ccc(C)o3)=C(O)C(=O)N2CCc2ccccc2)ccc1O (stereo not given)	8.7% (inactive)
CCc1ccccc1NC(=O)c1cccs1	-5.6% (inactive)
CCCCOC(=O)c1ccc(N2C(=O)CC(N3CCN(C/C=C/c4ccccc4)CC3)C2=O)cc1 (stereo not given)	-6.3% (inactive)
COc1ccc(CN(C(=O)c2cccs2)c2nccs2)cc1OC	7.7% (inactive)

Source: PubChem BioAssay AID522 (The Scripps Research Institute Molecular Screening Center, 2006)
